ChEMBL document CHEMBL1156788, “A 1,8-naphthyridone derivative targets the HIV-1 Tat-mediated transcription and potently inhibits the HIV-1 replication” (J Med Chem, 2010)
In brackets after ≈: the same amount, converted by molar mass. Activity calls are given as the source filed them.

How the values were obtained:
[1] = Selectivity index, ratio of CC50 for human MT4 cells to EC50 for HIV1 3B; type: toxicity, cell-based; details: read-out: Ratio CC50/EC50
In short: (§1)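 MT-4 cells at 6 × 10^5 cells/mL, mock- or virus-infected with HIV-1 IIIB or HIV-2 ROD at 100-300 CCID50, with serial 5-fold compound dilutions in triplicate. After 5 days, viability read by MTT at 540 and 690 nm, using the median OD of three wells. EC50 = 50% protection from viral cytopathic effect; CC50 = 50% reduction of OD540 in mock-infected cells. SI = CC50/EC50; mean ± SD of ≥2 experiments.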

[2] = Selectivity index, ratio of CC50 for human MT4 cells to EC50 for HIV2 ROD; type: toxicity, cell-based; details: read-out: Ratio CC50/EC50; in short: as §1
[3] = test system: Human immunodeficiency virus 1; experiment: Antiviral activity against HIV1 3B in human MT4 cells assessed as protection against virus-induced cytopathogenicity by MTT assay; type: functional, organism-based; details: Human immunodeficiency virus 1, 3B; in short: as §1
[4] = test system: Human immunodeficiency virus 2; experiment: Antiviral activity against HIV2 ROD in human MT4 cells assessed as protection against virus-induced cytopathogenicity by MTT assay; type: functional, organism-based; details: Human immunodeficiency virus 2, ISOLATE ROD; in short: as §1
[5] = Cytotoxicity against human MT4 cells by MTT assay; type: cell-based; in short: as §1
[6] = test system: Human immunodeficiency virus 1; experiment: Antiviral activity against HIV1 3B in human MT4 cells assessed as inhibition of p24 protein production measured delay in infection up to 5 hrs by time-of addition experiment; type: functional, organism-based; details: in the assay text read “up to 10 hrs” for “up to 5 hrs”
In short: (§2)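 Time-of-addition assay. MT-4 cells infected with HIV-1 IIIB at moi 0.5 to synchronize replication. Compounds added at various times from 0 to 25 h post-infection; p24 antigen in supernatant measured by ELISA at 31 h p.i. Reference drugs AZT and ritonavir were given at 100× their MT-4/MTT IC50.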

[7] = Selectivity index, ratio of CC50 for PMA-stimulated human U1 cells to EC50 for HIV1; type: toxicity, cell-based; details: read-out: Ratio CC50/EC50
In short: (§3)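 OM-10.1 or U1 cells at 5 × 10⁵ cells/mL were preincubated with compound for 2 h, then stimulated with TNF-α 1 ng/mL or PMA 0.02 μM. After 2 days at 37 °C, supernatant p24 was measured by ELISA for EC50, and parallel cultures were read by MTT for CC50. SI = CC50/EC50. Mean ± SD of at least three experiments.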

[8] = Cytotoxicity against human Jurkat cells by MTT assay; type: cell-based
[9] = test system: Human immunodeficiency virus 1; experiment: Antiviral activity against HIV1 3B in human […] cells assessed as inhibition of p24 production; type: functional, organism-based; details: Human immunodeficiency virus 1, 3B
In short: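 Chronically infected HuT-78 cells washed with PBS and pelleted three times, then 200000 cells per 1 mL seeded with test compound at set concentrations. Grown 44 h; supernatant p24 measured by ELISA. EC50 = 50% reduction of p24 production; mean ± SD of at least three separate experiments. Nevirapine and ritonavir included as controls.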

[10] = test system: Human immunodeficiency virus 1; experiment: Antiviral activity against HIV1 in human U1 cells assessed as inhibition of TNF-alpha-stimulated viral expression measured by p24 production; type: functional, organism-based; details: Human immunodeficiency virus 1, U1
In short: (§4)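 Latently infected OM-10.1 and U1 cells at 5 × 10^5 cells/mL preincubated 2 h with or without compound, then stimulated with TNF-α 1 ng/mL or PMA 0.02 μM. After 2 days at 37 °C, p24 in supernatant measured by ELISA; viability assessed in parallel by MTT. EC50 = 50% reduction of p24; mean ± SD of ≥3 experiments.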

[11] = test system: Human immunodeficiency virus 1; experiment: Antiviral activity against HIV1 in human Jurkat cells assessed as inhibition of GFP expression by flow cytometry; details: Human immunodeficiency virus 1, Jurkat
[12] = Cytotoxicity against TNF-alpha-stimulated human U1 cells by MTT assay; type: cell-based; in short: as §4
[13] = test system: Human immunodeficiency virus 1; experiment: Antiviral activity against HIV1 in human OM10.1 cells assessed as inhibition of TNF-alpha-stimulated viral expression measured by p24 production; type: functional, organism-based; in short: as §4
[14] = test system: Human immunodeficiency virus 1; experiment: Antiviral activity against HIV1 in human PBMC assessed as inhibition of p24 protein production by MTT assay; type: functional, organism-based; details: in the assay text read “by ELISA” for “by MTT assay”
In short: (§5)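 PBMCs from healthy donors isolated by density centrifugation and stimulated 3 days with PHA. Blasts washed, plated at 2 × 10^5 per well with serial compound dilutions and infected with HIV at 1000 CCID50/mL. Medium and compound refreshed at day 4; p24 in supernatant measured by ELISA at day 7. EC50 = 50% inhibition of p24; SI = CC50/EC50.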

[15] = test system: Human immunodeficiency virus 1; experiment: Antiviral activity against HIV1 in human OM10.1 cells assessed as inhibition of PMA-stimulated viral expression measured by p24 production; type: functional, organism-based; in short: as §4
[16] = Cytotoxicity against PMA-stimulated human OM10.1 cells by MTT assay; type: cell-based; in short: as §4
[17] = test system: Human immunodeficiency virus 1; experiment: Antiviral activity against HIV1 in human HeLa cells assessed as inhibition of Tat-mediated transcription after 24 hrs by LTR-driven luciferase reporter assay; type: functional, organism-based
In short: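 HeLa clone carrying an HIV-1 LTR-luciferase reporter, activated with subsaturating Tat or left without Tat for basal promoter activity. Cells incubated with increasing compound concentrations; luciferase measured in cell lysates 24 h after treatment. Controls were DMSO vehicle, untreated cells and flavopiridol at 10 μM.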

[18] = Selectivity index, ratio of CC50 for human PBMC to EC50 for HIV1; in short: as §5
[19] = Selectivity index, ratio of CC50 for TNF-alpha-stimulated human U1 cells to EC50 for HIV1; type: toxicity, cell-based; details: read-out: Ratio CC50/EC50; in short: as §3
[20] = Selectivity index, ratio of CC50 for human Jurkat cells to EC50 for HIV1; type: toxicity, cell-based; details: read-out: Ratio CC50/EC50
[21] = Selectivity index, ratio of CC50 for human MT4 cells to EC50 for HIV1 3B mutant after 60 passage resistance selection by MTT assay; type: toxicity, cell-based; details: read-out: Ratio CC50/EC50
[22] = test system: Human immunodeficiency virus 1; experiment: Antiviral activity against HIV1 3B in human MT4 cells assessed as inhibition of p24 protein production measured delay in infection up to 10 hrs by time-of addition experiment; type: functional, organism-based; in short: as §2
[23] = Selectivity index, ratio of CC50 for PMA-stimulated human OM10.1 cells to EC50 for HIV1; type: toxicity; details: read-out: Ratio CC50/EC50; in short: as §3
[24] = test system: Human immunodeficiency virus 1; experiment: Antiviral activity against HIV1 3B in human MT4 cells assessed as inhibition of p24 protein production measured delay in infection up to 18 hrs by time-of addition experiment; type: functional, organism-based; details: in the assay text read “up to 10 hrs” for “up to 18 hrs”; in short: as §2
[25] = Cytotoxicity against human PBMC by MTT assay; type: cell-based; details: in the assay text read “trypan blue exclusion method” for “MTT assay”
In short: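 Cytotoxicity in PHA-stimulated PBMCs read by trypan blue exclusion; CC50 = concentration reducing viability of mock-infected cells by 50%. Mean ± SD of at least two experiments.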

[26] = test system: Human immunodeficiency virus 1; experiment: Antiviral activity against HIV1 3B mutant in human MT4 cells assessed as protection against virus-induced cytopathogenicity by MTT assay; type: functional, organism-based; details: Human immunodeficiency virus 1, 3B
In short: (§6)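 Virus added at 100-300 CCID50 to MT-4 cells (6 × 10⁵ cells/mL) together with serial 5-fold compound dilutions, triplicate wells. Viability read by MTT after 5 days at 540 and 690 nm, using the median OD of three wells. EC50 is the concentration giving 50% protection from virus-induced cytopathic effect. Mean ± SD of at least two experiments.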

[27] = test system: Human immunodeficiency virus 1; experiment: Antiviral activity against HIV1 in human U1 cells assessed as inhibition of PMA-stimulated viral expression measured by p24 production; type: functional, organism-based; details: Human immunodeficiency virus 1, U1; in short: as §4
[28] = test system: Human immunodeficiency virus 1; experiment: Antiviral activity against HIV1 3B mutant in human MT4 cells assessed as protection against virus-induced cytopathogenicity after 60 passage resistance selection by MTT assay; type: functional, organism-based; details: Human immunodeficiency virus 1, 3B; in short: as §6
[29] = Selectivity index, ratio of CC50 for TNF-alpha-stimulated human OM10.1 cells to EC50 for HIV1; type: toxicity; details: read-out: Ratio CC50/EC50; in short: as §3
[30] = Cytotoxicity against human HuT78 by MTT assay; type: cell-based; details: HuT78 cells
In short: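 Chronically infected HuT-78 cells; CC50 defined as the concentration reducing cell viability by 50%, measured by the MTT method. Mean ± SD of at least three separate experiments.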

C8166T = experiment: Antiviral activity against integrase deficient Simian virus 40/HIV-1 chimera (n/N.Tag.oriT) virus in human C8166T cells assessed as inhibition of viral replication; type: functional, cell-based
In short: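 C8166 T-cells were infected with HIV-1 NL4.3 or N/N.Tag.oriT and exposed to a range of compound concentrations. p24 in the supernatant was measured relative to untreated controls (100%). Toxicity was read in parallel by MTT.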

[31] = Selectivity index, ratio of CC50 for human MT4 cells to EC50 for HIV1 3B mutant; type: toxicity, cell-based; details: read-out: Ratio CC50/EC50
In short: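 SI = CC50 in mock-infected MT-4 cells (MTT, 5 days) divided by EC50 against the selected mutant in the MT-4 MTT cytopathicity assay.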

[32] = Cytotoxicity against TNF-alpha-stimulated human OM10.1 cells by MTT assay; type: cell-based; in short: as §4
[33] = Cytotoxicity against PMA-stimulated human U1 cells by MTT assay; type: cell-based; in short: as §4

Cn1cc(C(=O)O)c(=O)c2ccc(N3CCN(c4ccccn4)CC3)nc21
selectivity ratio [1]: 16
selectivity ratio [2]: 18
EC50 [3]: 0.62 µg/mL (≈ 1.7 µM)
EC50 [4]: 0.55 µg/mL (≈ 1.51 µM)
CC50 [5]: 9.93 µg/mL (≈ 27.2 µM)

Cn1cc(C(=O)O)c(=O)c2ccc(N3CCN(c4cccc(C(F)(F)F)c4)CC3)nc21
selectivity ratio [1]: < 1
selectivity ratio [2]: < 1
EC50 [3]: > 0.41 µg/mL
EC50 [4]: > 0.41 µg/mL
CC50 [5]: 0.41 µg/mL (≈ 0.948 µM)

Cn1cc(C(=O)O)c(=O)c2ccc(N3CCN(c4nccs4)CC3)nc21
selectivity ratio [1]: > 40
selectivity ratio [2]: > 136
EC50 [3]: 3.15 µg/mL (≈ 8.48 µM)
EC50 [4]: 0.922 µg/mL (≈ 2.48 µM)
CC50 [5]: > 125 µg/mL

Cn1cc(C(=O)O)c(=O)c2ccc(N3CCN(c4nc5ccccc5s4)CC3)nc21
Activity [6]: Active
selectivity ratio [1]: 457
selectivity ratio [7]: 1330
CC50 [8]: 15.1 µg/mL (≈ 35.9 µM)
EC50 [9]: 0.032 µg/mL (≈ 0.0759 µM)
EC50 [10]: 0.003 µg/mL (≈ 0.00712 µM)
EC50 [11]: 0.34 µg/mL (≈ 0.807 µM)
CC50 [12]: 0.99 µg/mL (≈ 2.35 µM)
selectivity ratio [2]: 522
EC50 [13]: 0.003 µg/mL (≈ 0.00712 µM)
EC50 [14]: 0.6 µg/mL (≈ 1.42 µM)
EC50 [3]: 0.03 µg/mL (≈ 0.0712 µM)
EC50 [15]: 0.004 µg/mL (≈ 0.00949 µM)
CC50 [16]: 0.75 µg/mL (≈ 1.78 µM)
Activity [17]: Dose-dependent effect
Ratio CC50/EC50 [18]: 17
selectivity ratio [19]: 330
selectivity ratio [20]: 44
selectivity ratio [21]: 1420
Activity [22]: Active
EC50 [4]: 0.02 µg/mL (≈ 0.0475 µM)
selectivity ratio [23]: 189
Activity [24]: Active
CC50 [25]: 10.3 µg/mL (≈ 24.5 µM)
EC50 [26]: 0.019 µg/mL (≈ 0.0451 µM)
EC50 [27]: 0.002 µg/mL (≈ 0.00475 µM)
EC50 [28]: 0.017 µg/mL (≈ 0.0403 µM)
selectivity ratio [29]: 422
CC50 [30]: > 10 µg/mL
Activity (C8166T): Active
selectivity ratio [31]: 1280
CC50 [5]: 12.1 µg/mL (≈ 28.6 µM)
CC50 [32]: 1.27 µg/mL (≈ 3.01 µM)
CC50 [33]: 2.67 µg/mL (≈ 6.33 µM)
